Screening data deposited in PubChem BioAssay by The Scripps Research Institute Molecular Screening Center.
OXTR potentiate: human OXTR potentiators, primary screen, fluorescence, CHO-OTR cells, Fluo-8 calcium; Oxytocin receptor (Homo sapiens), P30559; Fluo-8 calcium fluorescence, potentiator mode; 0% = oxytocin EC15, 100% = EC100; activation, % at 3 µM; 320,000 compounds, 0.061% hits;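 active = activation above that plate's cutoff, the mean activation of tested compounds plus 3 SD, cut at about 6.6% in these data, passing the limit was not always enough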;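 also: 100% uses oxytocin at 75 nM as the full agonist control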
Target sequence (P30559 whole entry, looked up): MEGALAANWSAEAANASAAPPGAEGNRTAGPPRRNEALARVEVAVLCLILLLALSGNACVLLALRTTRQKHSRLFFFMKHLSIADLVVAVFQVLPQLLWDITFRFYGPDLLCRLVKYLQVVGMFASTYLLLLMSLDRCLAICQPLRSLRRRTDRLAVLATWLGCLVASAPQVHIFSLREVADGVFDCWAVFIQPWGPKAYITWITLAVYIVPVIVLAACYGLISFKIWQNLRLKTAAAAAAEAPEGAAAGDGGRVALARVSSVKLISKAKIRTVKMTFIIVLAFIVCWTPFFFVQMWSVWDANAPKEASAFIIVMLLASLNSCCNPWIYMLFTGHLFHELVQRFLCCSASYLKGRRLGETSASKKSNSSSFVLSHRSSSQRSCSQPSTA
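Material: human OTR in CHO cells. Compound: 3.0 µM, one dose. Timing: compound 6 min at room temperature before oxytocin, 100 s read. Evaluation: % activation of max/min ratio relative to oxytocin controls. Replication: single well per compound, singlicate. Signal: Fluo-8 calcium dye fluorescence.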
TAAR1 antagonist: human TAAR1 antagonists, primary screen, Fluo-8 calcium fluorescence, CHO RD-HGA16 cells | Trace amine-associated receptor 1 (Homo sapiens), Q96RJ0 | antagonist | inhibition, % at 3 µM | 360,000 compounds, 1.5% hits;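 active = inhibition above a per-plate cutoff, the mean inhibition of test compounds on that plate plus 3 SD, cut at about 49% in these data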;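 also: 0% = DMSO plus EC80 beta-PEA response and 100% = DMSO alone without agonist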
Target sequence (Q96RJ0 whole entry, looked up): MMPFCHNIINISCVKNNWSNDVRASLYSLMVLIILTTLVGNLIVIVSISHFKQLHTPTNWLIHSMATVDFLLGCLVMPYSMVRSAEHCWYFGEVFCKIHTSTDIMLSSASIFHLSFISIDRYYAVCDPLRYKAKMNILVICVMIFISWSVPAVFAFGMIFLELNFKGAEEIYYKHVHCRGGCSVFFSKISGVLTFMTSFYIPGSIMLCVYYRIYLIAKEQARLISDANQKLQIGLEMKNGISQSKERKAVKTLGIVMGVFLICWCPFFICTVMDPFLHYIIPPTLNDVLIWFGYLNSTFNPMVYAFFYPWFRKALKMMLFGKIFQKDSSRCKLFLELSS
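System: RD-HGA16 CHO cells with stable hTAAR1 and Gα16 | Probe or stimulus: EC80 β-phenethylamine stimulus | Dosing: 3 µM, single point | Times: Dye loading 75 min at 37 °C, then 30 min room temperature | Measured by: Fluo-8 calcium-sensitive fluorescence | Read-out basis: % inhibition of agonist calcium response | Replicates: n of 1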
OXTR ag: human OXTR agonists, primary screen, fluorescence, CHO-OTR cells, Fluo-8 calcium. Oxytocin receptor (Homo sapiens), P30559. Fluo-8 calcium fluorescence; normalized: DMSO 0%, oxytocin 100%. activation, % at 3 µM. 320,000 compounds, 0.32% hits;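 active = activation above the mean of all tested compounds plus 3 SD, cutoff set per screening run, cut at about 20% in these data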;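 also: peak over basal fluorescence ratio from a 100 s FLIPR kinetic read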
TAAR1 agonist: human TAAR1 agonists, primary screen, Fluo-8 calcium fluorescence, CHO RD-HGA16 cells; 360,000 compounds, 0.99% hits; Trace amine-associated receptor 1 (Homo sapiens), Q96RJ0; activation, % at 3 µM; vehicle wells 0%, saturating PEA agonist 100%;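 active = activation above the mean activation of all test compounds in the run plus 3 SD, cut at about 38% in these data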
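System: CHO RD-HGA16 cells carrying human TAAR1 plus Gα16; Incubation: 17-24 h seeding, 75 min 37 °C dye, 30 min RT; Measured by: Fluo-8 fluorescence, 5 s baseline then 140 s kinetic read; Control set: DMSO and PEA EC100; Replication: single well for each compound.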
V1aR counter: agonists of human V1a receptor, primary screen, counter-screen for OXTR agonist project, fluorescence, CHO-V1R cells | Fluo-8 calcium fluorescence, agonist mode; 0% DMSO, 100% 3 nM vasopressin | activation, % at 3 µM | 320,000 compounds, 0.25% hits | Vasopressin V1a receptor (Homo sapiens), P37288;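 active = activation above the mean activation of all tested compounds plus 3 SD, per screening run, cut at about 20% in these data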;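 also: signal is peak over basal fluorescence ratio across a 100 second FLIPR read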
TAAR1 nonsel count: nonselective antagonists in TAAR1 counter-screen cells, counter-screen for hTAAR1 antagonist project, cell-based, fluorescence, calcium | counterscreen cell line, antagonist mode | shares compounds with TAAR1 antagonist | inhibition, % at 3 µM | 2,400 compounds, 77% hits; in the data active = inhibition above about 22%;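 also: CHO-Ga16 host cells stimulated with ATP at an EC80 level; 0% = agonist EC80 plus vehicle and 100% = vehicle without agonist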
TAAR1 antag conf: human TAAR1 antagonists, retest of hits, confirmation, cell-based, fluorescence | TAAR1-expressing cells, fluorescence antagonist read-out | 2,400 compounds, 40% hits | AID 651785, 2012 | shares compounds with TAAR1 antagonist | inhibition, % at 3 µM; in the data active = inhibition above about 49%;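 also: CHO-Ga16 host cells challenged with agonist PEA near its EC80; 0% = agonist at EC80 plus vehicle and 100% = vehicle with no agonist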
Ga16 ag counter: calcium activation in Ga16-expressing cells, counter-screen for TAAR1 antagonist project, cell-based, fluorescence | agonist counterscreen | shares compounds with TAAR1 antagonist | activation, % at 3 µM | 2,400 compounds, 18% hits | AID 651953, 2012; in the data active = activation above about 12%;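 also: 0% = vehicle wells and 100% = saturating stimulus response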
TAAR1 ag count: TAAR1 activation by candidate antagonists – cell-based, fluorescence, counter-screen for TAAR1 antagonist project. shares compounds with TAAR1 antagonist. hTAAR1 cell line, agonist mode. 2,400 compounds, 2% hits. AID 651955, 2012. activation, % at 3 µM; in the data active = activation above about 37%;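 also: CHO cells stably expressing TAAR1 with calcium dye readout; 0% = DMSO vehicle and 100% = full agonist response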
The depositor's hits bear a star. Sampled rows, rich in hits. Any-hit rate of the full collection: about 2.3%.

`CC1Cc2ccccc2N1C(=O)c1cc2c(=O)n3ccccc3nc2n1C` (centres undefined) gave OXTR potentiate -9.9, TAAR1 antagonist 56.3*, OXTR ag -1.1, TAAR1 agonist 16.6, V1aR counter 0.8, TAAR1 nonsel count 27.3*, TAAR1 antag conf 49.0*, Ga16 ag counter 11.8* and TAAR1 ag count 18.0.
Screening CCN(CC)c1ccc2cc(C(C)=O)c(=O)oc2c1 returned OXTR potentiate -17.4, TAAR1 antagonist 3.8, OXTR ag 11.9, TAAR1 agonist 16.5 and V1aR counter 13.7.
`COc1ccc(Nc2nc(N)c([N+](=O)[O-])c(N3CCCC3)n2)cc1` gave OXTR potentiate -16.5, TAAR1 antagonist -10.9, OXTR ag -2.1, TAAR1 agonist 4.4 and V1aR counter -1.5.
For CCCCCCCCN1C(=O)[C@H](CC(=O)NCCCC)C[C@@]2(C(=O)OCC)CCCC=C12 the results were TAAR1 antagonist -14.1 and TAAR1 agonist -1.8.
Screening CCN(c1ccccc1)S(=O)(=O)c1ccc(OC)c(NC(=O)C2CCC2)c1 returned OXTR potentiate -4.8, TAAR1 antagonist -17.2, OXTR ag -1.6, TAAR1 agonist 0.1 and V1aR counter -0.1.
`CCOc1ccc(N(C)S(=O)(=O)c2cc(-c3cc(C)no3)ccc2OC)cc1` gave OXTR potentiate -14.1, TAAR1 antagonist 14.8, OXTR ag -1.3, TAAR1 agonist 0.9 and V1aR counter -0.2.
Screening CCOCCCN(CCC#N)C(=O)C1CCN(S(=O)(=O)c2ccc(-n3cnnn3)cc2)CC1 returned OXTR potentiate -9.2, TAAR1 antagonist 1.0, OXTR ag 0.9, TAAR1 agonist 2.5 and V1aR counter 0.0.
Screening CC(=O)NC1(c2ccccc2)CCN(CC(=O)N2CCC(C)CC2)CC1 returned OXTR potentiate -8.0, TAAR1 antagonist 8.1, OXTR ag -0.3, TAAR1 agonist -1.1 and V1aR counter 0.3.
`COCc1cc(N2CCN(C(=O)OC(C)(C)C)C[C@@H]2C)ccc1N1CC[C@H](O)C1` gave TAAR1 antagonist 12.4 and TAAR1 agonist 1.6.
For CCN=C1SC(CC(=O)Nc2ccccc2)C(=O)N1CC (centres undefined) the results were OXTR potentiate -13.9, TAAR1 antagonist 67.0*, OXTR ag -0.1, TAAR1 agonist 19.9, V1aR counter 1.3, TAAR1 nonsel count 34.2*, TAAR1 antag conf 59.1*, Ga16 ag counter 10.3 and TAAR1 ag count 8.8.
`COc1ccc(N2CCN(CC(=O)Nc3ccccc3C(=O)NCc3ccccc3)CC2)cc1` gave OXTR potentiate -3.0, TAAR1 antagonist 69.7*, OXTR ag 2.2, TAAR1 agonist 18.7, V1aR counter 3.2, TAAR1 nonsel count 22.4*, TAAR1 antag conf 52.4*, Ga16 ag counter 9.9 and TAAR1 ag count 25.5.
COc1ccc2nc(C)cc(SCC(=O)NNC(=O)COc3cccc4ccccc34)c2c1 was read as OXTR potentiate -12.2, TAAR1 antagonist 71.1*, OXTR ag 4.7, TAAR1 agonist 19.2, V1aR counter 3.1, TAAR1 nonsel count 45.7*, TAAR1 antag conf 56.0*, Ga16 ag counter 9.4 and TAAR1 ag count 8.0.
Screening O=C(Nc1cccc(-c2nc3ncccc3o2)c1)c1cc2ccccc2o1 returned OXTR potentiate -10.2, TAAR1 antagonist 60.8*, OXTR ag -2.1, TAAR1 agonist 15.5, V1aR counter -0.6, TAAR1 nonsel count 28.3*, TAAR1 antag conf 49.1*, Ga16 ag counter 6.2 and TAAR1 ag count 6.9.
`CSc1ccc(CCNC(=O)c2ccc(CS(=O)Cc3ccc(Cl)cc3)o2)cc1` (centres undefined) gave OXTR potentiate -15.1, TAAR1 antagonist 52.5*, OXTR ag 8.4, TAAR1 agonist 9.4, V1aR counter 8.9, TAAR1 nonsel count 31.6*, TAAR1 antag conf 42.6, Ga16 ag counter 11.1 and TAAR1 ag count 8.2.
Screening Oc1ccc(N2CCN(c3ncnc4sc(-c5ccccc5)cc34)CC2)cc1 returned TAAR1 antagonist 11.6 and TAAR1 agonist -0.8.
For CCNC(=O)COc1ccc(F)cc1C(=O)c1cnn(-c2ccccc2)c1 the results were OXTR potentiate -8.7, TAAR1 antagonist 2.6, OXTR ag 1.4, TAAR1 agonist 0.3 and V1aR counter 3.1.
Screening CC(=O)OC(C=C(C)C)C/C(C)=C/COc1c2ccoc2cc2oc(=O)ccc12 (centres undefined) returned TAAR1 antagonist 69.5*, TAAR1 agonist 3.0, TAAR1 nonsel count 28.4*, TAAR1 antag conf 54.4*, Ga16 ag counter 8.8 and TAAR1 ag count 25.2.
CC(C(=O)Nc1cccc(Br)c1)c1ccc([N+](=O)[O-])cc1 (centres undefined) was read as OXTR potentiate -10.8, TAAR1 antagonist 7.4, OXTR ag 4.9, TAAR1 agonist 16.6 and V1aR counter 8.9.
`COc1ccc(CCNc2oc(COc3ccc(Br)cc3)nc2C#N)cc1OC` gave OXTR potentiate -8.1, TAAR1 antagonist 92.7*, OXTR ag 1.0, TAAR1 agonist 4.9, V1aR counter 5.2, TAAR1 nonsel count 47.4*, TAAR1 antag conf 65.0*, Ga16 ag counter 8.7 and TAAR1 ag count 4.2.
Cc1cc(C)c(CN2CCN(Cc3ccc(C)o3)C(CCO)C2)c(-n2cccn2)c1 (centres undefined) was read as OXTR potentiate 8.0, TAAR1 antagonist -18.7, OXTR ag 1.5, TAAR1 agonist -0.2 and V1aR counter 0.3.
For Cc1ccc(NC(=S)NNC(=O)c2ccco2)cc1 the results were OXTR potentiate -5.1, TAAR1 antagonist -1.7, OXTR ag 0.3, TAAR1 agonist 0.2 and V1aR counter 0.4.
Screening O=C(NCc1ccc(F)cc1)C(c1ccccc1)N(C(=O)c1csnn1)c1ccccc1 (centres undefined) returned OXTR potentiate -3.7, TAAR1 antagonist 59.4*, OXTR ag 3.7, TAAR1 agonist 20.9, V1aR counter 4.8, TAAR1 nonsel count 29.3*, TAAR1 antag conf 58.8*, Ga16 ag counter 18.8* and TAAR1 ag count 21.9.
